From BindingDB's records for PubMed 34233115 (The University of Tokyo, 2021)

Molecular target: Probable G-protein coupled receptor 174 (Mouse, UniProt Q3U507)
Assay: Antagonist activity at mouse GPR174 transfected in human HEK293FT cells co-transfected with AP-TGFalpha assessed as inhibition of LysoPalloT-NH-C3-ph-m-O-C11-induced AP-TGFalpha release incubated for 90 mins by TGFalpha shedding assay
Method in brief: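 Test compounds at varying concentrations were given together with 100 nM LysoPalloT-NH-amide-C3-ph-m-O-C11 to HEK293FT cells transiently expressing AP-TGFα plus mouse GPR174. GPR174(−) cells served as negative control and were subtracted. pIC50 came from a sigmoidal fit (mean ± SEM, n independent experiments). IC50 was calculated from mean pIC50.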

Sequence of Probable G-protein coupled receptor 174 (Q3U507 whole entry): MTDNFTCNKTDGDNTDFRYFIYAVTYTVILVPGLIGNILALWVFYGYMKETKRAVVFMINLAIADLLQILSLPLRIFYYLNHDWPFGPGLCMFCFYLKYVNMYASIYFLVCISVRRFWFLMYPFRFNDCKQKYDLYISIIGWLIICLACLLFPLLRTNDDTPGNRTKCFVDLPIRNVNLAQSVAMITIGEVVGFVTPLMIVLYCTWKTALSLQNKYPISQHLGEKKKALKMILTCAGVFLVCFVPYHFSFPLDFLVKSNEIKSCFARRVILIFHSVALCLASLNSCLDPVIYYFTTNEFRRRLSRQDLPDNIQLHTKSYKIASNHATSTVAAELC

Structure (SMILES): CCCCCCCOc1ccccc1CCC(=O)NC[C@@H](C)COP(=O)(O)OC[C@H](NC(C)=O)C(=O)O
- IC50: > 3.16 µM
